According to ChEMBL document CHEMBL1121715, “New antiarrhythmic agents. 4. 1'-(Aminoalkyl)-1,2,3,4-tetrahydronaphthalene-1-spiro-3'-pyrrolidine-2',5'-dione derivatives” (J Med Chem, 1981):

Experiments:
[1] = Total body clearance was measured at given dose; format: ADME
Procedure, shortened: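 Blood levels came from the iv-infused dogs, measured by GC-FID after methylene chloride extraction and heptafluorobutyryl derivatization with an internal standard. Total body clearance was total dose divided by the blood-level AUC (zero to infinity); volume of distribution was clearance divided by the elimination rate constant.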

[2] = Volume of distribution was measured at given dose of 227 uM/kg; format: ADME, organism-based; conditions: in vivo
Procedure, shortened: (§1)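 In dogs given iv infusions, blood samples were alkaline-extracted (pH 10.3) into methylene chloride and derivatized with heptafluorobutyrylimidazole. Concentrations were measured by GC-FID against an internal standard using standard curves. Clearance was total dose ÷ blood-level AUC (zero to infinity), and volume of distribution was clearance ÷ elimination rate constant.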

Canis familiaris [3] = species: Canis familiaris; experiment: Nature of toxicity was expressed; A-V convulsion; format: organism-based, Canis lupus familiaris; conditions: dog, in vivo
Procedure, shortened: (§2)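 Adult female dogs (6.7–14.5 kg) had two-stage ligation of the left anterior descending coronary artery the day before testing. After control ventricular rate, % ectopic beats and mean arterial pressure were recorded, the drug (HCl salt, isotonic solution) was infused iv without anesthesia at 0.1, 0.5 or 1.0 (mg/kg)/min, mostly 0.5. Infusion continued until the arrhythmia was abolished or cardiovascular/CNS toxicity appeared. Cumulative dose is given in mmol/kg; toxicity included convulsion and P-R prolongation ≥25%.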

Canis familiaris [4] = species: Canis familiaris; experiment: The dose at which toxicity was measured; 0.065; 0.0182; format: organism-based, Canis lupus familiaris; conditions: dog, in vivo; procedure, shortened: as §2
Canis familiaris [5] = experiment: Blood level was measured in anesthetized dog at 0.053 dose; format: functional, Canis lupus familiaris
Canis familiaris [6] = experiment: Blood level was measured in anesthetized dog at 0.058 dose; format: functional, Canis lupus familiaris
Canis familiaris [7] = species: Canis familiaris; experiment: Toxicity of blood level was measured; format: organism-based, Canis lupus familiaris; conditions: dog, in vivo
Procedure, shortened: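 In coronary-ligated conscious dogs under iv infusion, blood was sampled at toxicity. Drug was extracted with methylene chloride at pH 10.3 (ammonium citrate/ammonia) with another analogue as internal standard, then derivatized with heptafluorobutyrylimidazole. Assay was GC-FID on 3% JXR, quantified from drug/internal standard peak-height ratio against standard curves; results in μmol/mL.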

Canis familiaris [8] = experiment: Blood level was measured in anesthetized dog at 0.015 dose; format: functional, Canis lupus familiaris
Canis familiaris [9] = experiment: Blood level was measured in anesthetized dog at 0.018 dose; format: functional, Canis lupus familiaris
Canis familiaris [10] = experiment: Blood level was measured in anesthetized dog at 0.023 dose; format: functional, Canis lupus familiaris
Canis familiaris [11] = experiment: Blood level was measured in anesthetized dog at 0.038 dose; format: functional, Canis lupus familiaris
Canis familiaris [12] = experiment: % ectopic beats was measured in anesthetized dog at 0.015 dose; format: functional, Canis lupus familiaris, Heart; conditions: in the assay text read “unanesthetized” for “anesthetized”
Procedure, shortened: (§3)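 Adult female dogs (6.7–14.5 kg) had the left anterior descending coronary artery ligated in two stages the day before testing. Dogs were unanesthetized. Ectopic beats (% of ventricular rate) and mean arterial pressure were read at maximal antiarrhythmic effect against the cumulative dose.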

Canis familiaris [13] = experiment: % ectopic beats was measured in anesthetized dog at 0.018 dose; format: functional, Canis lupus familiaris, Heart; conditions: in the assay text read “unanesthetized” for “anesthetized”; procedure, shortened: as §3
Canis familiaris [14] = experiment: % ectopic beats was measured in anesthetized dog at 0.023 dose; format: functional, Canis lupus familiaris, Heart; conditions: in the assay text read “unanesthetized” for “anesthetized”; procedure, shortened: as §3
Canis familiaris [15] = experiment: % ectopic beats was measured in anesthetized dog at 0.038 dose; format: functional, Canis lupus familiaris, Heart; conditions: in the assay text read “unanesthetized” for “anesthetized”; procedure, shortened: as §3
Canis familiaris [16] = experiment: % ectopic beats was measured in anesthetized dog at 0.053 dose; format: functional, Canis lupus familiaris, Heart; conditions: in the assay text read “unanesthetized” for “anesthetized”; procedure, shortened: as §3
Canis familiaris [17] = species: Canis familiaris; experiment: The Maximum dose of the Compound; format: functional, Canis lupus familiaris; procedure, shortened: as §2
Canis familiaris [18] = species: Canis familiaris; experiment: The Maximum dose of the compound; format: functional, Canis lupus familiaris; procedure, shortened: as §2
Canis familiaris [19] = experiment: MABP value was measured in anesthetized dog at 0.015 dose; format: functional, Canis lupus familiaris; conditions: in the assay text read “unanesthetized dog” for “anesthetized dog”; procedure, shortened: as §3
Canis familiaris [20] = experiment: MABP value was measured in anesthetized dog at 0.018 dose; format: functional, Canis lupus familiaris; conditions: in the assay text read “unanesthetized dog” for “anesthetized dog”; procedure, shortened: as §3
Canis familiaris [21] = experiment: MABP value was measured in anesthetized dog at 0.023 dose; format: functional, Canis lupus familiaris; conditions: in the assay text read “unanesthetized dog” for “anesthetized dog”; procedure, shortened: as §3
Canis familiaris [22] = experiment: MABP value was measured in anesthetized dog at 0.038dose; format: functional, Canis lupus familiaris; conditions: in the assay text read “unanesthetized dog” for “anesthetized dog”; procedure, shortened: as §2
Canis familiaris [23] = experiment: MABP value was measured in anesthetized dog at 0.053 dose; format: functional, Canis lupus familiaris; conditions: in the assay text read “unanesthetized dog” for “anesthetized dog”; procedure, shortened: as §2
Canis familiaris [24] = experiment: MABP value was measured in anesthetized dog at 0.058 dose; format: functional, Canis lupus familiaris; conditions: in the assay text read “unanesthetized dog” for “anesthetized dog”; procedure, shortened: as §2
Canis familiaris [25] = experiment: Ventricular rate was measured in anesthetized dog at 0.015 dose; format: functional, Canis lupus familiaris, Heart; conditions: in the assay text read “unanesthetized dog” for “anesthetized dog”; procedure, shortened: as §2
Canis familiaris [26] = experiment: Ventricular rate was measured in anesthetized dog at 0.018 dose; format: functional, Canis lupus familiaris, Heart; conditions: in the assay text read “unanesthetized dog” for “anesthetized dog”; procedure, shortened: as §2
Canis familiaris [27] = experiment: Ventricular rate was measured in anesthetized dog at 0.038 dose; format: functional, Canis lupus familiaris, Heart; conditions: in the assay text read “unanesthetized dog” for “anesthetized dog”; procedure, shortened: as §2
Canis familiaris [28] = experiment: Ventricular rate was measured in anesthetized dog at 0.053 dose; format: functional, Canis lupus familiaris, Heart; conditions: in the assay text read “unanesthetized dog” for “anesthetized dog”; procedure, shortened: as §2
Canis familiaris [29] = experiment: Ventricular rate was measured in anesthetized dog at 0.058 dose; format: functional, Canis lupus familiaris, Heart; conditions: in the assay text read “unanesthetized” for “anesthetized”
Procedure, shortened: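 Adult female dogs (6.7–14.5 kg) had ventricular arrhythmias from two-stage ligation of the left anterior descending coronary artery the day before. Ventricular rate (bpm) was read at maximal antiarrhythmic effect against cumulative dose.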

Canis familiaris [30] = experiment: Ventricular rate was measured in anesthetized dog at 0.023 dose; format: functional, Canis lupus familiaris, Heart; conditions: in the assay text read “unanesthetized” for “anesthetized”; procedure, shortened: as §2
Mus musculus [31] = species: Mus musculus; experiment: Percentage toxicity measured as ataxia.; format: organism-based; conditions: in vivo
Procedure, shortened: (§4)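 Mice (groups of 10) were dosed sc with drug in 0.9% saline and watched for 20 min for overt toxicity (ataxia, convulsions, loss of righting reflex, death) before chloroform exposure.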

[32] = Percentage toxicity measured as death of mice.; format: organism-based; set-up: concentration or dose not given beside the values; conditions: mouse, in vivo; read-out: Death
Mus musculus [33] = species: Mus musculus; experiment: Percentage toxicity measured as loss of righting reflex.; format: organism-based; conditions: in vivo; procedure, shortened: as §4
Mus musculus [34] = experiment: Protection against chloroform induced arrhythmias was measured in mice after sc administration at given dose; format: functional
Procedure, shortened: (§5)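 Groups of 10 unanesthetized mice got sc injection of drug in 0.9% saline. After 20 min observation they were placed one by one in chloroform-vapor-saturated air. When breathing stopped, the thorax was opened and the heart inspected by eye; coordinated ventricular contractions counted as protected.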

Mus musculus [35] = experiment: Protection against chloroform induced arrhythmias in mice after subcutaneous administration at 100 mg/kg dose.; format: functional; procedure, shortened: as §5
[36] = Volume of distribution was measured at given dose of 83 umol/kg; format: ADME, organism-based; conditions: in vivo; procedure, shortened: as §1
Mus musculus [37] = species: Mus musculus; experiment: Percentage toxicity measured as convulsions.; format: organism-based; conditions: in vivo; procedure, shortened: as §4
[38] = Maximal concentration in dogs after intravenous administration; conditions: dog, in vivo
Canis familiaris [39] = experiment: as above; conditions: dog, in vivo
Canis familiaris [40] = experiment: % ectopic beats was measured in unanesthetized dog at 0.058 dose

CN(C)CCCCN1C(=O)CC2(CCCc3ccc(O)cc32)C1=O (stereo unspecified)
ClB [1]: 17.5 mL/min/kg | clearance ([1]; ClB): 31.6 mL/min/kg | Vd [2]: 3.35 L/kg | Nature (Canis familiaris [3]): A-V convulsion | Dose (Canis familiaris [4]): A-V convulsion | Blood level (Canis familiaris [5]): 0.028 uM ml-1 | Blood level (Canis familiaris [6]): 0.017 uM ml-1 | Blood level (Canis familiaris [7]): 0.012 µmol/mL | Blood level (Canis familiaris [8]): 0.024 uM ml-1 | Blood level (Canis familiaris [9]): 0.022 uM ml-1 | Blood level (Canis familiaris [10]): 0.02 uM ml-1 | Blood level (Canis familiaris [11]): 0.023 uM ml-1 | Etopic beats (Canis familiaris [12]): 0% | Etopic beats (Canis familiaris [13]): 1% | Etopic beats (Canis familiaris [14]): 93% | Etopic beats (Canis familiaris [15]): 0% | Etopic beats (Canis familiaris [16]): 3% | Dose (Canis familiaris [17]): 83 µM/kg | Dose (Canis familiaris [18]): 227 µM/kg | MABP (Canis familiaris [19]): 85 mmHg | MABP (Canis familiaris [20]): 120 mmHg | MABP (Canis familiaris [21]): 110 mmHg | MABP (Canis familiaris [22]): 105 mmHg | MABP (Canis familiaris [23]): 135 mmHg | MABP (Canis familiaris [24]): 95 mmHg | Ventricular rate (Canis familiaris [25]): 165 beats min-1 | Ventricular rate (Canis familiaris [26]): 150 beats min-1 | Ventricular rate (Canis familiaris [27]): 171 beats min-1 | Ventricular rate (Canis familiaris [28]): 183 beats min-1 | Ventricular rate (Canis familiaris [29]): 171 beats min-1 | Ventricular rate (Canis familiaris [30]): 138 beats min-1 | Ataxia (Mus musculus [31]): 0% | mortality [32]: 0% | Loss of righting reflex (Mus musculus [33]): 0% | ED50 (Mus musculus [34]): 160 µmol/kg | Protection (Mus musculus [35]): 100% | Vd [36]: 3.02 L/kg | Convulsion (Mus musculus [37]): 0% | Cmax [38]: 37 µM | Cmax (Canis familiaris [39]): 30 µM | Ectopic beats (Canis familiaris [40]): 4%
